The text below walks through data of ChEMBL document CHEMBL4706568, “Some thermodynamic effects of varying nonpolar surfaces in protein-ligand interactions” (Eur J Med Chem, 2020).

Square brackets hold non-standard residues; d marks the D form. Peptide text beside a SMILES is read from it. * marks the point of attachment. pY = N[C@@H](Cc1ccc(OP(=O)(O)O)cc1)C(=O)O; NHPhenethyl = c1ccc(CCN*)cc1; Ac6c = NC1(C(=O)O)CCCCC1; NHBn = c1ccc(CN*)cc1

The target in assay [1] is Growth factor receptor-bound protein 2 (Homo sapiens) (UniProt P62993). Briefly: Binding affinity to Grb2-SH2 domain (53 to 163 residues) (unknown origin) expressed in Escherichia coli assessed as change in entropy by ITC analysis. In outline: (§1)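 Grb2 SH2 residues 53–163 expressed in E. coli SG13009 (IPTG induction), purified by phosphotyrosine affinity, Q-Sepharose and size exclusion to isolate monomer. Protein diluted to 65–85 μM, ligand ~1 mM, both in 50 mM HEPES, 150 mM NaCl, pH 7.50. VP-ITC at 25 °C, ~35 injections of 7–9 μL ligand, buffer heats subtracted, n normalized to 1.00; ≥3 runs averaged.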
For orientation: In ITC the heat of successive injections is recorded.

Assay [2] shares this target. Briefly: Binding affinity to Grb2-SH2 domain (53 to 163 residues) (unknown origin) expressed in Escherichia coli assessed as change in gibbs free energy by ITC analysis. In outline:
as §1

The target is the same in assay [3]. As to the kind of experiment: Binding affinity to Grb2-SH2 domain (53 to 163 residues) (unknown origin) expressed in Escherichia coli assessed as association constant by ITC analysis. In outline: as §1
Assay [4] has the same target. Briefly: Binding affinity to Grb2-SH2 domain (53 to 163 residues) (unknown origin) expressed in Escherichia coli assessed as change in enthalpy by ITC analysis. In outline: as §1

Sequence of Growth factor receptor-bound protein 2 (Homo sapiens) (P62993 whole entry, looked up, the tested form may be a part): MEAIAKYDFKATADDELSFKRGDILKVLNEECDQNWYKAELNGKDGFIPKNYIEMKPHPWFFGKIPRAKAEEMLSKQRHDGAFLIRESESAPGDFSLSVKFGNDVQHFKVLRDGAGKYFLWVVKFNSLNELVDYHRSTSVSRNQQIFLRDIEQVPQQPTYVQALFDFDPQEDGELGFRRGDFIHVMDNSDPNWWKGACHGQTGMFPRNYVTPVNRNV

Turning to `CC(=O)N[C@@H](Cc1ccc(OP(=O)(O)O)cc1)C(=O)NC1(C(=O)N[C@@H](CC(N)=O)C(=O)NCCCc2ccc(C)cc2)CCCCC1`, the -TdeltaS in assay [1] is -1.7 kcal/mol. Besides, in assay [2], the deltaG was -10.3 kcal/mol. Moreover, the Ka in assay [3] is 4 10^7/M. Besides, in assay [4], the deltaH is -8.6 kcal/mol.

For the compound `CC(=O)N[C@@H](Cc1ccc(OP(=O)(O)O)cc1)C(=O)NC1(C(=O)N[C@@H](CC(N)=O)C(=O)NCCCC2CCCCC2)CCCCC1`, the -TdeltaS in assay [1] was -1.9 kcal/mol. Besides, in assay [2], the deltaG is -9.9 kcal/mol. Moreover, in assay [3], the Ka is 1.9 10^7/M. Further, the deltaH in assay [4] was -8 kcal/mol.

With `CC(=O)N[C@@H](Cc1ccc(OP(=O)(O)O)cc1)C(=O)NC1(C(=O)N[C@@H](CC(N)=O)C(=O)NCCCC(C)C)CCCCC1`, the -TdeltaS in assay [1] is -1.9 kcal/mol. In addition, the deltaG in assay [2] is -9.8 kcal/mol. In assay [3], the Ka was 1.6 10^7/M. Moreover, the deltaH in assay [4] is -7.9 kcal/mol.

As for `CC(=O)N[C@@H](Cc1ccc(OP(=O)(O)O)cc1)C(=O)NC1(C(=O)N[C@@H](CC(N)=O)C(=O)NCCCCc2ccccc2)CCCCC1`, the -TdeltaS in assay [1] is -2.1 kcal/mol. In assay [2], the deltaG is -9.8 kcal/mol. The Ka in assay [3] is 1.5 10^7/M. Also, the deltaH in assay [4] is -7.7 kcal/mol.

On to `CC(=O)N[C@@H](Cc1ccc(OP(=O)(O)O)cc1)C(=O)NC1(C(=O)N[C@@H](CC(N)=O)C(=O)NCCCCCc2ccccc2)CCCCC1`, for which the -TdeltaS in assay [1] was -2.3 kcal/mol. Moreover, in assay [2], the deltaG is -10.2 kcal/mol. Moreover, in assay [3], the Ka is 2.8 10^7/M. In assay [4], the deltaH is -7.9 kcal/mol.

For the compound `CC(=O)N[C@@H](Cc1ccc(OP(=O)(O)O)cc1)C(=O)NC1(C(=O)N[C@@H](CC(N)=O)C(=O)NCCc2cn(C)c3ccccc23)CCCCC1`, the -TdeltaS in assay [1] is -2 kcal/mol. The deltaG in assay [2] is -10.1 kcal/mol. Moreover, the Ka in assay [3] is 2.4 10^7/M. Also, the deltaH in assay [4] is -8.1 kcal/mol.

For `CC(=O)N[C@@H](Cc1ccc(OP(=O)(O)O)cc1)C(=O)NC1(C(=O)N[C@@H](CC(N)=O)C(=O)NCCCc2ccccc2)CCCCC1`, the -TdeltaS in assay [1] is -1.3 kcal/mol. The deltaG in assay [2] was -10.1 kcal/mol. The Ka in assay [3] is 2.6 10^7/M. Moreover, the deltaH in assay [4] is -8.8 kcal/mol.

On to `CC(=O)N[C@@H](Cc1ccc(OP(=O)(O)O)cc1)C(=O)NC1(C(=O)N[C@@H](CC(N)=O)C(=O)NCCCc2cn(C)c3ccccc23)CCCCC1`, for which, in assay [1], the -TdeltaS is -0.2 kcal/mol. For the same compound, the deltaG in assay [2] is -10.4 kcal/mol. Moreover, the Ka in assay [3] was 4.9 10^7/M. Also, the deltaH in assay [4] was -10.2 kcal/mol.

`CC(=O)N[C@@H](Cc1ccc(OP(=O)(O)O)cc1)C(=O)NC1(C(=O)N[C@@H](CC(N)=O)C(=O)NCCCc2cccc3ccccc23)CCCCC1`: in assay [1], the -TdeltaS is -1 kcal/mol. In assay [2], the deltaG was -10.6 kcal/mol. Also, the Ka in assay [3] is 6 10^7/M. The deltaH in assay [4] was -9.6 kcal/mol.

`COc1ccc(CCCNC(=O)[C@H](CC(N)=O)NC(=O)C2(NC(=O)[C@H](Cc3ccc(OP(=O)(O)O)cc3)NC(C)=O)CCCCC2)cc1`: the -TdeltaS in assay [1] was -1.4 kcal/mol. In assay [2], the deltaG was -10.5 kcal/mol. Also, the Ka in assay [3] is 5 10^7/M. Also, the deltaH in assay [4] was -9.1 kcal/mol.

`CC(=O)N[C@@H](Cc1ccc(OP(=O)(O)O)cc1)C(=O)NC1(C(=O)N[C@@H](CC(N)=O)C(=O)NCCCc2ccc(Cl)cc2)CCCCC1`: the -TdeltaS in assay [1] is -1.4 kcal/mol. Moreover, the deltaG in assay [2] was -10.5 kcal/mol. Also, the Ka in assay [3] was 4.7 10^7/M. Further, the deltaH in assay [4] was -9.1 kcal/mol.

For `CC(=O)N[C@@H](Cc1ccc(OP(=O)(O)O)cc1)C(=O)NC1(C(=O)N[C@@H](CC(N)=O)C(=O)NCCCn2ccc3ccccc32)CCCCC1`, the -TdeltaS in assay [1] was -1 kcal/mol. For the same compound, the deltaG in assay [2] is -10.1 kcal/mol. For the same compound, in assay [3], the Ka was 2.7 10^7/M. The deltaH in assay [4] was -9.1 kcal/mol.

Take `CC(=O)N[C@@H](Cc1ccc(OP(=O)(O)O)cc1)C(=O)NC1(C(=O)N[C@@H](CC(N)=O)C(N)=O)CCCCC1` (Ac-[pY]-[Ac6c]-Asn-NH2): the -TdeltaS in assay [1] was -0.8 kcal/mol. Moreover, the deltaG in assay [2] was -9.3 kcal/mol. The Ka in assay [3] was 0.7 10^7/M. Moreover, the deltaH in assay [4] was -8.5 kcal/mol.

On to `CC(=O)N[C@@H](Cc1ccc(OP(=O)(O)O)cc1)C(=O)NC1(C(=O)N[C@@H](CC(N)=O)C(=O)NCCCc2c[nH]c3ccccc23)CCCCC1`, for which the -TdeltaS in assay [1] is -1.2 kcal/mol. In assay [2], the deltaG was -10.3 kcal/mol. In addition, the Ka in assay [3] was 3.5 10^7/M. For the same compound, the deltaH in assay [4] was -9.1 kcal/mol.

In the case of `CC(=O)N[C@@H](Cc1ccc(OP(=O)(O)O)cc1)C(=O)NC1(C(=O)N[C@@H](CC(N)=O)C(=O)NCCc2ccccc2)CCCCC1` (Ac-[pY]-[Ac6c]-Asn-NHPhenethyl), in assay [1], the -TdeltaS was -2.1 kcal/mol. In assay [2], the deltaG was -9.8 kcal/mol. In assay [3], the Ka is 1.5 10^7/M. Also, the deltaH in assay [4] is -7.7 kcal/mol.

Regarding `CC(=O)N[C@@H](Cc1ccc(OP(=O)(O)O)cc1)C(=O)NC1(C(=O)N[C@@H](CC(N)=O)C(=O)NCc2cn(C)c3ccccc23)CCCCC1`, the -TdeltaS in assay [1] is -2.8 kcal/mol. Moreover, the deltaG in assay [2] is -9.5 kcal/mol. Moreover, in assay [3], the Ka was 1.1 10^7/M. For the same compound, the deltaH in assay [4] was -6.7 kcal/mol.

Regarding `CC(=O)N[C@@H](Cc1ccc(OP(=O)(O)O)cc1)C(=O)NC1(C(=O)N[C@@H](CC(N)=O)C(=O)NCCCCC(C)C)CCCCC1`, the -TdeltaS in assay [1] is -2 kcal/mol. For the same compound, in assay [2], the deltaG is -9.8 kcal/mol. Besides, the Ka in assay [3] was 1.7 10^7/M. Also, the deltaH in assay [4] is -7.8 kcal/mol.

Consider `CC(=O)N[C@@H](Cc1ccc(OP(=O)(O)O)cc1)C(=O)NC1(C(=O)N[C@@H](CC(N)=O)C(=O)NCc2ccccc2)CCCCC1` (Ac-[pY]-[Ac6c]-Asn-NHBn), for which, in assay [1], the -TdeltaS was -2.1 kcal/mol. Moreover, the deltaG in assay [2] was -9.6 kcal/mol. In addition, the Ka in assay [3] is 1.2 10^7/M. For the same compound, the deltaH in assay [4] is -7.5 kcal/mol.
